Several values for one entry are separate records, joined by “and”; a condition that tells them apart may be missing. Identical values can stand only once.
System: HEK-293T
Assay: Multiplex assay against HEK293T
Format: toxicity, cell-based
Settings: human
Outline: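 Four dyes were applied at seeding to live cells: Hoechst33342, BioTracker Green Microtubule Cytoskeleton Dye, MitoTracker Red and Annexin V Alexa Fluor 680. Imaging after compound addition used a CQ1 microscope at 37°C and 5% CO2. CellPathfinder machine-learning gating then sorted cells into Hoechst high-intensity objects or normal cells, normal cells into healthy, pyknosed or fragmented nuclei, and pyknosed cells into mitotic or apoptotic, with tubulin, mitochondrial-mass and membrane-permeability phenotypes given as per cents of healthy-nucleus cells.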

[1] = 12 h, 1 µM, compound concentration 1 uM
[2] = 12 h, 10 µM, compound concentration 10 uM
[3] = 24 h, 1 µM, compound concentration 1 uM
[4] = 24 h, 10 µM, compound concentration 10 uM
[5] = 48 h, 1 µM, compound concentration 1 uM
[6] = 48 h, 10 µM, compound concentration 10 uM

## CC(N)C1CCC(C(=O)Nc2ccncc2)CC1 (centres undefined)
[1]
  Population Apoptotic (%): 7.48% and 4.2%
  Population Fragmented Nuclei (%): 1.19% and 1.23%
  Population Healthy Nuclei (%): 63.72% and 25.31%
  Population Hoechst High Intensity Objects (%): 0.48% and 0%
  Population Membrane Permeable-Phenotype (%): 0%
  Population Mitotic Cells (%): 92.52% and 95.8%
  Population Normal (%): 99.52% and 100%
  Population Pyknosed Nuclei (%): 35.08% and 73.46%
  Total Cell Count: 421 and 162
[2]
  Population Fragmented Nuclei (%): 1.2% and 1.9%
  Population Healthy Nuclei (%): 60.28% and 29.75%
  Population Hoechst High Intensity Objects (%): 0%
  Population Membrane Permeable-Phenotype (%): 0.99% and 4.26%
  Population Mitochondria Different-Phenotype (%): 27.81% and 17.02%
  Population Mitotic Cells (%): 96.37% and 83.33%
  Population Normal (%): 100%
  Population Pyknosed Nuclei (%): 38.52% and 68.35%
[3]
  Population Apoptotic (%): 2.15% and 8.97%
  Population Fragmented Nuclei (%): 1.77% and 1.69%
  Population Healthy Nuclei (%): 83.28% and 54.49%
  Population Hoechst High Intensity Objects (%): 0.16% and 1.11%
  Population Membrane Permeable-Phenotype (%): 0.97% and 3.09%
  Population Mitochondria Different-Phenotype (%): 6.76% and 5.15%
  Population Mitotic Cells (%): 97.85% and 91.03%
  Population Normal (%): 99.84% and 98.89%
  Population Pyknosed Nuclei (%): 14.95% and 43.82%
  Population Tubulin-Different-Phenotype (%): 6.56% and 4.12%
[4]
  Population Apoptotic (%): 4.95% and 13.95%
  Population Fragmented Nuclei (%): 1.78% and 1.58%
  Population Healthy Nuclei (%): 73.29% and 53.16%
  Population Hoechst High Intensity Objects (%): 0% and 0.52%
  Population Membrane Permeable-Phenotype (%): 0.19% and 2.97%
  Population Mitochondria Different-Phenotype (%): 6.17% and 6.93%
  Population Mitotic Cells (%): 95.05% and 86.05%
  Population Normal (%): 100% and 99.48%
  Population Pyknosed Nuclei (%): 24.93% and 45.26%
  Population Tubulin-Different-Phenotype (%): 3.36% and 1.98%
[5]
  Population Apoptotic (%): 7.52% and 3.77%
  Population Fragmented Nuclei (%): 2.72% and 1.86%
  Population Healthy Nuclei (%): 86.94% and 78.44%
  Population Hoechst High Intensity Objects (%): 0% and 0.74%
  Population Membrane Permeable-Phenotype (%): 3.76% and 2.84%
  Population Mitochondria Different-Phenotype (%): 10.11% and 9.95%
  Population Mitotic Cells (%): 92.48% and 96.23%
  Population Normal (%): 100% and 99.26%
  Population Pyknosed Nuclei (%): 10.34% and 19.7%
[6]
  Population Fragmented Nuclei (%): 1.32% and 1.83%
  Population Healthy Nuclei (%): 88.05% and 71.1%
  Population Hoechst High Intensity Objects (%): 0% and 0.91%
  Population Membrane Permeable-Phenotype (%): 2.25% and 0.65%
  Population Mitochondria Different-Phenotype (%): 9.07% and 6.45%
  Population Mitotic Cells (%): 96.89% and 81.36%
  Population Normal (%): 100% and 99.09%
  Population Pyknosed Nuclei (%): 10.63% and 27.06%
  Population Tubulin-Different-Phenotype (%): 0.3% and 9.68%

## COc1ccc(CC(=O)NC(N/C(=N/C#N)Nc2cccc3ncccc23)C(C)(C)C)cc1OC (centres undefined)
[1]
  Population Apoptotic (%): 11.97% and 9.68%
  Population Fragmented Nuclei (%): 1.67% and 3.75%
  Population Hoechst High Intensity Objects (%): 0%
  Population Membrane Permeable-Phenotype (%): 0.47% and 3.33%
  Population Mitochondria Different-Phenotype (%): 42.45% and 26.67%
  Population Mitotic Cells (%): 88.03% and 90.32%
  Population Normal (%): 100%
  Population Pyknosed Nuclei (%): 39.44% and 77.5%
  Total Cell Count: 360 and 160
[2]
  Population Apoptotic (%): 8.97% and 14.85%
  Population Fragmented Nuclei (%): 3.73% and 3.91%
  Population Healthy Nuclei (%): 51.24% and 17.19%
  Population Hoechst High Intensity Objects (%): 0.31% and 0%
  Population Membrane Permeable-Phenotype (%): 0.61% and 9.09%
  Population Mitochondria Different-Phenotype (%): 26.67% and 22.73%
  Population Mitotic Cells (%): 91.03% and 85.15%
  Population Normal (%): 99.69% and 100%
  Population Pyknosed Nuclei (%): 45.03% and 78.91%
  Total Cell Count: 323 and 128
[3]
  Population Apoptotic (%): 11.48% and 16.07%
  Population Fragmented Nuclei (%): 1.83% and 3.87%
  Population Healthy Nuclei (%): 75.87% and 34.25%
  Population Hoechst High Intensity Objects (%): 0.36% and 0%
  Population Membrane Permeable-Phenotype (%): 1.45% and 0%
  Population Mitochondria Different-Phenotype (%): 14.46% and 11.29%
  Population Mitotic Cells (%): 88.52% and 83.93%
  Population Normal (%): 99.64% and 100%
  Population Pyknosed Nuclei (%): 22.3% and 61.88%
  Population Tubulin-Different-Phenotype (%): 13.49% and 12.9%
[4]
  Population Apoptotic (%): 21.15% and 27.45%
  Population Fragmented Nuclei (%): 2.03% and 2.01%
  Population Healthy Nuclei (%): 74.55% and 29.53%
  Population Hoechst High Intensity Objects (%): 0.22% and 0%
  Population Membrane Permeable-Phenotype (%): 0.91% and 2.27%
  Population Mitochondria Different-Phenotype (%): 18.73% and 22.73%
  Population Mitotic Cells (%): 78.85% and 72.55%
  Population Normal (%): 99.78% and 100%
  Population Pyknosed Nuclei (%): 23.42% and 68.46%
  Population Tubulin-Different-Phenotype (%): 20.54% and 18.18%
  Total Cell Count: 445 and 149
[5]
  Population Apoptotic (%): 8.22% and 21.13%
  Population Fragmented Nuclei (%): 2.43% and 3.09%
  Population Healthy Nuclei (%): 87.12% and 60.31%
  Population Hoechst High Intensity Objects (%): 0.07% and 0%
  Population Membrane Permeable-Phenotype (%): 5.75% and 0%
  Population Mitochondria Different-Phenotype (%): 13.8% and 32.48%
  Population Mitotic Cells (%): 91.78% and 78.87%
  Population Normal (%): 99.93% and 100%
[6]
  Population Fragmented Nuclei (%): 2.78% and 2.07%
  Population Healthy Nuclei (%): 86.6% and 61.14%
  Population Hoechst High Intensity Objects (%): 0.1% and 0%
  Population Membrane Permeable-Phenotype (%): 4.76% and 3.39%
  Population Mitochondria Different-Phenotype (%): 22.86% and 38.98%
  Population Mitotic Cells (%): 93.2% and 77.46%
  Population Normal (%): 99.9% and 100%

## CCCn1c(=O)c2[nH]c(C3CCCC3)nc2n(CCC)c1=O [1,3-DIPROPYL-8-CYCLOPENTYLXANTHINE [DPCPX]]
[1]
  Population Apoptotic (%): 35% and 54%
  Population Fragmented Nuclei (%): 7% and 3%
  Population Healthy Nuclei (%): 79% and 81%
  Population Hoechst High Intensity Objects (%): 6% and 3%
  Population Membrane Permeable-Phenotype (%): 0%
  Population Mitochondria Different-Phenotype (%): 44% and 52%
  Population Mitotic Cells (%): 64% and 45%
  Population Normal (%): 93% and 96%
  Population Pyknosed Nuclei (%): 12% and 14%
  Population Tubulin-Different-Phenotype (%): 32% and 15%
  Total Cell Count: 443 and 361
[2]
  Population Apoptotic (%): 60% and 54%
  Population Fragmented Nuclei (%): 12% and 7%
  Population Healthy Nuclei (%): 68% and 75%
  Population Membrane Permeable-Phenotype (%): 0%
  Population Mitochondria Different-Phenotype (%): 58% and 68%
  Population Mitotic Cells (%): 39% and 45%
  Population Normal (%): 94% and 81%
  Population Pyknosed Nuclei (%): 19% and 16%
  Population Tubulin-Different-Phenotype (%): 51% and 45%
  Total Cell Count: 295 and 337
[3]
  Population Apoptotic (%): 26% and 28%
  Population Fragmented Nuclei (%): 8% and 7%
  Population Healthy Nuclei (%): 78% and 82%
  Population Hoechst High Intensity Objects (%): 4% and 3%
  Population Membrane Permeable-Phenotype (%): 1% and 0%
  Population Mitochondria Different-Phenotype (%): 25% and 45%
  Population Mitotic Cells (%): 73% and 71%
  Population Normal (%): 95% and 96%
  Population Pyknosed Nuclei (%): 13% and 10%
  Population Tubulin-Different-Phenotype (%): 20% and 19%
  Total Cell Count: 610 and 403
[4]
  Population Apoptotic (%): 50% and 41%
  Population Fragmented Nuclei (%): 8% and 7%
  Population Healthy Nuclei (%): 76% and 79%
  Population Membrane Permeable-Phenotype (%): 0%
  Population Mitochondria Different-Phenotype (%): 43% and 55%
  Population Mitotic Cells (%): 50% and 58%
  Population Normal (%): 95% and 84%
  Population Pyknosed Nuclei (%): 14% and 13%
  Population Tubulin-Different-Phenotype (%): 40% and 31%
  Total Cell Count: 379 and 411
[5]
  Population Apoptotic (%): 33% and 39%
  Population Fragmented Nuclei (%): 11% and 14%
  Population Healthy Nuclei (%): 81% and 80%
  Population Hoechst High Intensity Objects (%): 1% and 3%
  Population Membrane Permeable-Phenotype (%): 1% and 0%
  Population Mitochondria Different-Phenotype (%): 17% and 22%
  Population Mitotic Cells (%): 66% and 60%
  Population Normal (%): 98% and 96%
  Population Pyknosed Nuclei (%): 7% and 5%
  Population Tubulin-Different-Phenotype (%): 17% and 13%
  Total Cell Count: 957 and 593
[6]
  Population Apoptotic (%): 29% and 45%
  Population Fragmented Nuclei (%): 14%
  Population Healthy Nuclei (%): 76% and 75%
  Population Hoechst High Intensity Objects (%): 3% and 7%
  Population Membrane Permeable-Phenotype (%): 1% and 0%
  Population Mitochondria Different-Phenotype (%): 37% and 36%
  Population Mitotic Cells (%): 70% and 54%
  Population Normal (%): 96% and 92%
  Population Pyknosed Nuclei (%): 8% and 10%
  Population Tubulin-Different-Phenotype (%): 30% and 23%
  Total Cell Count: 511 and 516

— ChEMBL document CHEMBL5724801, “EUbOPEN Chemogenomics Library - Multiplex” (2024)
